From paper PMC6044781 (ACS Omega, 2017)
Like-named read-outs stand apart in the source and are kept apart here.

Columns and labels:
[1] = tested on: F12T (5′-fluorescein-TAGGGTTAGGGT-3′-TAMRA) G-quadruplex; test: FRET melting assay, F12T; type: binding, human; settings: 2 μM ligand; for ΔTm F12T: no competitor; for ΔTm F12TComp12: with competitor complementary strand Compl 12
Procedure, shortened: (§1)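 Dual-labelled oligos (5′-fluorescein/3′-TAMRA) at 0.25 μM in 10 mM sodium cacodylate, 0.5 mM EDTA, 25 mM KCl, pH 7.0, with or without 2 μM test compound. For competitor runs, each oligo was preincubated 24 h at 25 °C with 2 μM unlabelled complementary strand. Excitation 480 nm, emission 520 nm, read at 1 °C steps from 25 to 95 °C with 60 s equilibration per reading. ΔTm is the average of three determinations.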

[2] = tested on: h-telo 12-mer quadruplex (DNA, G4) TAGGGTTAGGGT; test: ITC; settings: 25 mM KCl; 10 mM sodium cacodylate, 0.5 mM EDTA, pH 7.0, 25 °C
[3] = tested on: HEK 293T cells; test: MTT cell survival assay, HEK 293T; type: cell-based; settings: Homo sapiens
Procedure, shortened: (§2)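 MTT survival assay: cells treated with increasing concentrations of test compound for 48 or 72 h at 37 °C. Medium was then replaced with fresh medium containing MTT for 4 h, formazan dissolved in DMSO, and absorbance read at 570 nm. IC50 determined at each time point.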

[4] = tested on: telomerase (from A549 cells); test: TRAP-Lig assay; type: biochemical, human; settings: read-out: TRAP assay IC50; telomerase inhibition, ligand 1–50 μM
[5] = tested on: HeLa cells; test: Annexin V-FITC/PI apoptosis assay; type: cell-based, human; settings: 1 μM, 24 h
Procedure, shortened: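 HeLa cells seeded at 2 × 10^5 per 60 mm plate and treated with test compound at 1 μM. After 24 h, cells were harvested, washed twice in PBS and resuspended at 1 × 10^6 cells/mL in kit buffer. Annexin V-FITC/PI staining for 15 min in the dark at room temperature; Annexin V–FITC labelling quantified. Values are mean ± SEM.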

[6] = tested on: h-telo 22-mer quadruplex; test: ITC with h-telo 22-mer quadruplex; type: binding, human; settings: for binding equilibrium constants from microcalorimetry: h-telo 22-mer quadruplex; for binding constant Ka × 10^6: h-telo 22-mer, 25 °C
Procedure, shortened: (§3)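 Isothermal titration calorimetry at 25 °C in cacodylate/EDTA/KCl buffer, pH 7.0; solutions degassed under vacuum (160 mbar, 10 min). Test compound at 4 × 10^-4 M was injected in 5–10 μL aliquots (20 s each, 240 s apart, 60 s initial delay, 381 rpm) into DNA: 22-mer and 26-mer duplex at 1.0 × 10^-5 M, 12-mer at 0.5 × 10^-5 M. Dilution heat was subtracted and data fitted to a single-site model. Ka is mean ± SD of three runs.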

[7] = tested on: h-telo 22-mer quadruplex (DNA, G4) AGGGTTAGGGTTAGGGTTAGGG; test: ITC; settings: 25 mM KCl; 10 mM sodium cacodylate, 0.5 mM EDTA, pH 7.0, 25 °C
[8] = tested on: duplex DNA 26-mer; test: SPR with duplex DNA 26-mer; type: binding; settings: 25 °C, error ±15%
Procedure, shortened: (§4)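 Surface plasmon resonance on streptavidin chips carrying 5′-biotin-T9-linked 22-mer telomeric or 26-mer duplex DNA, annealed at 95 °C and slowly cooled in 10 mM HEPES, 100 mM KCl, 0.005% IGEPAL, pH 7.4. Surfaces equilibrated 2 h at 20 μL/min, 25 °C. Test compound (1.0 × 10^-9 to 10^-6 M) injected for 300 s in random order; regeneration with 1 M NaCl in 50 mM NaOH. Sensorgrams fitted to a two-site model. Selectivity is the ratio of G4 to duplex binding constants. Triplicate runs, mean ± SEM.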

[9] = tested on: HeLa cells; test: Cell cycle analysis by flow cytometry; type: cell-based, human; settings: 1 μM, 24 h; for G2/M phase arrest (G2): control 7.6%
[10] = tested on: HeLa cells; test: MTT cell survival assay, HeLa; type: cell-based; settings: Homo sapiens
Procedure, shortened: as §2

[11] = tested on: duplex DNA 26-mer; test: ITC with duplex DNA 26-mer; type: binding; settings: for binding constant Ka × 10^6: duplex DNA 26-mer, 25 °C
Procedure, shortened: as §3

[12] = tested on: h-telo 22-mer quadruplex; test: SPR with h-telo 22-mer; type: binding, human; settings: for KA: h-telo 22-mer, 25 °C, error ±15%; for KA h-telo 22/KA dsDNA: selectivity 22-mer quadruplex over DNA duplex, SPR
Procedure, shortened: as §4

[13] = tested on: h-telo 12-mer quadruplex; test: ITC with h-telo 12-mer quadruplex; type: binding, human; settings: 25 °C, BMSG-SH-3: first line of two
Procedure, shortened: as §3

[14] = tested on: F22T (5′-fluorescein-AGGGTTAGGGTTAGGGTTAGGG-3′-TAMRA) G-quadruplex; test: FRET melting assay, F22T; type: binding, human; settings: 2 μM ligand; for ΔTm F22T: no competitor; for ΔTm F22TComp22: with competitor complementary strand Compl 22
Procedure, shortened: as §1

[15] = tested on: A549 cells; test: MTT cell survival assay, A549; type: cell-based; settings: Homo sapiens
Procedure, shortened: as §2

[16] = tested on: 26-mer duplex DNA (DNA, duplex) CAATCGGATCGAATTCGATCCGATTG; test: ITC; settings: 25 mM KCl; 10 mM sodium cacodylate, 0.5 mM EDTA, pH 7.0, 25 °C
[17] = A549, 48 h, read-out: IC50 at 48 h
[18] = A549, 72 h, read-out: IC50 at 72 h

## CN1CCN(CCCN2C(=O)c3ccc4c5c(ccc(c35)C2=O)C(=O)N(CCCN2CCN(C)CC2)C4=O)CC1 [ALI-C3, 2,7-Bis(3-(4-methylpiperazin-1-yl)propyl)benzo[lmn][3,8]phenanthroline-1,3,6,8 (2H,7H)tetraone]
[1]
  ΔTm F12T: 5 ± 0.8 °C
  ΔTm F12TComp12: 7 ± 0.5 °C
[2]
  Ka: 0.61 ± 1.82 × 10^6 M^-1
[3]; 48 h, read-out: IC50 at 48 h
  IC50: 12.2 µM
[3]; 72 h, read-out: IC50 at 72 h
  IC50: 8.9 µM
[4]
  IC50: > 50 µM
[5]
  apoptotic cells (Annexin V–FITC positive cells): 35%
[6]
  binding equilibrium constants from microcalorimetry: 6.35 µM
  binding constant Ka × 10^6: 6.35 ± 0.26 10^6 M^–1
[7]
  Ka: 6.35 ± 0.26 × 10^6 M^-1
[8]
  KA: 0.1 × 10^6 M^–1
  Kd: 17.1 µM
[9]
  G2/M phase arrest (G2): 15.7%
[10]; 48 h, read-out: IC50 at 48 h
  IC50: 2.4 µM
[10]; 72 h, read-out: IC50 at 72 h
  IC50: 2.1 µM
[11]
  binding constant Ka × 10^6: 0.03 ± 0.10 10^6 M^–1
[12]
  KA: 8.7 × 10^6 M^–1
  KA h-telo 22/KA dsDNA: 87.0
[13]
  binding constant Ka × 10^6: 0.61 ± 1.82 10^6 M^–1
[14]
  ΔTm F22T: 9 ± 1.2 °C
  ΔTm F22TComp22: 11 ± 0.6 °C
[15]; [17]
  IC50: 1.8 µM
[15]; [18]
  IC50: 1.4 µM

## CN1CCN(c2ccc3nc(-c4ccc(N5C(=O)c6ccc7c8c(ccc(c68)C5=O)C(=O)N(c5ccc(-c6nc8ccc(N9CCN(C)CC9)cc8[nH]6)cc5)C7=O)cc4)[nH]c3c2)CC1 [BBZ-ARO, 2,7-Bis(4-(6-(4-methylpiperazin-1-yl)-1H-benzo[d]imidazol-2-yl)phenyl)benzo[lmn][3,8]phenanthroline-1,3,6,8(2H,7H)-tetraone]
[1]
  ΔTm F12T: 13 ± 1.4 °C
  ΔTm F12TComp12: 15 ± 0.5 °C
[2]
  Ka: 6.63 ± 2.39 × 10^6 M^-1
[3]; 48 h, read-out: IC50 at 48 h
  IC50: 77.9 µM
[3]; 72 h, read-out: IC50 at 72 h
  IC50: 63.4 µM
[4]
  IC50: 4.56 µM
[5]
  apoptotic cells (Annexin V–FITC positive cells): 74%
[6]; 22-mer quadruplex
  affinity (ITC): 8.4 × 10^6 M^–1
[6]
  binding equilibrium constants from microcalorimetry: 8.47 µM
  binding constant Ka × 10^6: 8.47 ± 0.65 10^6 M^–1
[7]
  Ka: 8.47 ± 0.65 × 10^6 M^-1
[8]
  KA: 0.6 × 10^6 M^–1
  Kd: 36.6 µM
[9]; control 0.2%
  sub-G1 phase accumulation: 7.3%
[9]
  G2/M phase arrest (G2): 15.8%
[16]
  Ka: 0.05 ± 0.65 × 10^6 M^-1
[10]; 48 h, read-out: IC50 at 48 h
  IC50: 24.7 µM
[10]; 72 h, read-out: IC50 at 72 h
  IC50: 20.5 µM
[11]; duplex DNA
  binding affinity (ITC): 5.0 × 10^4 M^–1
[11]
  binding constant Ka × 10^6: 0.05 ± 0.65 10^6 M^–1
[12]
  KA: 9.5 × 10^7 M^–1
  KA h-telo 22/KA dsDNA: 158.3
[13]
  binding constant Ka × 10^6: 6.63 ± 2.39 10^6 M^–1
[14]
  ΔTm F22T: 14 ± 0.5 °C
  ΔTm F22TComp22: 16 ± 1.6 °C
[15]; [17]
  IC50: 26.4 µM
[15]; [18]
  IC50: 19.7 µM

## CN1CCN(c2ccc3nc(CN4C(=O)c5ccc6c7c(ccc(c57)C4=O)C(=O)N(Cc4nc5ccc(N7CCN(C)CC7)cc5[nH]4)C6=O)[nH]c3c2)CC1 [BBZ-AROCH2, 2,7-Bis((6-(4-methylpiperazin-1-yl)-1H-benzo[d]imidazol-2-yl)methyl)benzo[lmn]-[3,8]-phenanthroline-1,3,6,8(2H,7H)-tetraone]
[1]
  ΔTm F12T: 8 ± 0.4 °C
  ΔTm F12TComp12: 10 ± 1.6 °C
[2]
  Ka: 0.89 ± 0.11 × 10^6 M^-1
[3]; 48 h, read-out: IC50 at 48 h
  IC50: > 100 µM
[3]; 72 h, read-out: IC50 at 72 h
  IC50: > 100 µM
[4]
  IC50: > 50 µM
[5]
  apoptotic cells (Annexin V–FITC positive cells): 40%
[6]
  binding equilibrium constants from microcalorimetry: 3.41 µM
  binding constant Ka × 10^6: 3.41 ± 0.22 10^6 M^–1
[7]
  Ka: 3.41 ± 0.22 × 10^6 M^-1
[8]
  KA: 0.4 × 10^6 M^–1
  Kd: 55.2 µM
[9]
  G2/M phase arrest (G2): 19.1%
[16]
  Ka: 0.88 ± 0.63 × 10^6 M^-1
[10]; 48 h, read-out: IC50 at 48 h
  IC50: 92.7 µM
[10]; 72 h, read-out: IC50 at 72 h
  IC50: 86.5 µM
[11]
  binding constant Ka × 10^6: 0.88 ± 0.63 10^6 M^–1
[12]
  KA: 1.4 × 10^6 M^–1
  KA h-telo 22/KA dsDNA: 3.5
[13]
  binding constant Ka × 10^6: 0.89 ± 0.11 10^6 M^–1
[14]
  ΔTm F22T: 7 ± 0.7 °C
  ΔTm F22TComp22: 9 ± 0.5 °C
[15]; [17]
  IC50: 79.5 µM
[15]; [18]
  IC50: 74.8 µM
